Measured values from ChEMBL document CHEMBL3745597, “Fragment-Based Discovery of Subtype-Selective Adenosine Receptor Ligands from Homology Models” (J Med Chem, 2015).
Activity calls are given as the source filed them. The rule behind the calls is not given here.

Assays:
[1] = molecular target: T1, Adenosine receptor A3 (Homo sapiens, UniProt P0DMS8); experiment: Displacement of CA200645 from human adenosine A3 receptor expressed in CHO CRE-SPAP cells incubated for 1 hr by fluorescence analysis; assay type: cell-based
T1 sequence (P0DMS8 whole entry, looked up): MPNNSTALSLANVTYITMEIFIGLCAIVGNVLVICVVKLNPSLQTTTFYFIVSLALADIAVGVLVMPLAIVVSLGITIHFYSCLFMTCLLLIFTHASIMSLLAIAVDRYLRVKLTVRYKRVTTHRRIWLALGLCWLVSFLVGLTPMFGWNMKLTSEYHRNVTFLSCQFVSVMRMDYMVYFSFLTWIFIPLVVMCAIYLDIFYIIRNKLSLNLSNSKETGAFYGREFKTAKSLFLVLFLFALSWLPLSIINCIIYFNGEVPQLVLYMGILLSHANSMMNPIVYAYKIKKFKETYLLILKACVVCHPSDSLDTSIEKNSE
Procedure, shortened: (§1)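 Live confluent CHO cells expressing A1AR or A3AR were washed into HEPES-buffered saline, pH 7.4. Increasing concentrations of competitor were added with 25 nM fluorescent xanthine ligand CA200645 and incubated 1 h at 37°C, then imaged for total intensity. IC50 was converted to Ki by Cheng-Prusoff using ligand KD 17.0 nM (A1) or 3.11 nM (A3). Values are mean of n experiments run in duplicate.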

[2] = molecular target: T2, Adenosine receptor A1 (Homo sapiens, UniProt P30542); experiment: Displacement of CA200645 from human adenosine A1 receptor expressed in CHO cells incubated for 1 hr by fluorescence analysis; assay type: cell-based; procedure, shortened: as §1
T2 sequence (P30542 whole entry): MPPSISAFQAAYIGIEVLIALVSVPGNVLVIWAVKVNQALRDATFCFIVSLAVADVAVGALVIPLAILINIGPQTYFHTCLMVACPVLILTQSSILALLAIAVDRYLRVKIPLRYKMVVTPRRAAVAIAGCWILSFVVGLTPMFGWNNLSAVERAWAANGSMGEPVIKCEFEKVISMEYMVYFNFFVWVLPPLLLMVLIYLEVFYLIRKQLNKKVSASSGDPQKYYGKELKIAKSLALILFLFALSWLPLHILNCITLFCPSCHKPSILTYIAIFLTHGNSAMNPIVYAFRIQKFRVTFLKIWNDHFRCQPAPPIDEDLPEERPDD

[3] = molecular target: Adenosine receptors; A1 & A3 (Homo sapiens) (UniProt P30542+P0DMS8); experiment: Selectivity ratio of Ki for human adenosine A1 receptor expressed in CHO cells to Ki for human adenosine A3 receptor expressed in CHO CRE-SPAP cells; assay type: functional, cell-based
Procedure, shortened: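 Ratio of Ki at A1AR to Ki at A3AR. Both Ki values come from the live-cell CA200645 competition assay (25 nM tracer, 1 h, 37°C), with Cheng-Prusoff correction using KD 17.0 nM (A1) and 3.11 nM (A3).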

[4] = molecular target: T3, Adenosine receptor A2a (Homo sapiens, UniProt P29274); experiment: Displacement of [3H]-ZM241385 from human adenosine A2A receptor expressed in HeLa cells at 10 uM; assay type: cell-based
T3 sequence (P29274 whole entry): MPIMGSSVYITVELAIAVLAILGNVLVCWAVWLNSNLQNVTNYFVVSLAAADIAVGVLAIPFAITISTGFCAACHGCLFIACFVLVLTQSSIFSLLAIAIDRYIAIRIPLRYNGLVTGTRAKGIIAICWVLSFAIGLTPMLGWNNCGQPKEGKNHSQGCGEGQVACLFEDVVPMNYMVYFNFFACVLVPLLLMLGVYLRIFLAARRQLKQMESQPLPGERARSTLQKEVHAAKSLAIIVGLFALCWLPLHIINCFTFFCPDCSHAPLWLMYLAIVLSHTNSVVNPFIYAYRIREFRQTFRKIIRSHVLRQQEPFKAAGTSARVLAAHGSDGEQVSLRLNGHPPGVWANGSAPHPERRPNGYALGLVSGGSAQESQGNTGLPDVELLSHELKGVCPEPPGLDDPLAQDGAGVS
Procedure, shortened: (§2)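 Human A2AAR expressed in transfected HeLa cells, with [3H]-ZM241385 as radioligand. Percent inhibition was measured at a single 10 µM concentration. Ki was determined only where displacement exceeded 50% at 10 µM.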

[5] = molecular target: T1, Adenosine receptor A3; experiment: Competitive antagonist activity at YFP linked human adenosine A3 receptor expressed in CHO CRE-SPAP cells assessed as inhibition of NECA-induced receptor internalization preincubated for 30 mins followed by addition of NECA measured after 60 mins by H33342 staining-based fluorescence analysis; assay type: cell-based
Procedure, shortened: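 Cells stably expressing YFP-tagged A3AR, serum-free DMEM/F12 with 2 mM L-glutamine, preincubated 30 min at 37°C with a fixed 10 µM antagonist or with medium only. Rising NECA concentrations were then added for 60 min. Cells were fixed in 3% paraformaldehyde, nuclei stained with H33342 and imaged confocally. Read-out was YFP granule count per cell. Antagonist KD came from the Gaddum dose-ratio equation, n=5 run in triplicate.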

[6] = molecular target: T3, Adenosine receptor A2a; experiment: Displacement of [3H]-ZM241385 from human adenosine A2A receptor expressed in HeLa cells; assay type: cell-based; procedure, shortened: as §2
[7] = system: HeLa; experiment: Selectivity ratio of Ki for human adenosine A2A receptor expressed in HeLa cells to Ki for human adenosine A3 receptor expressed in CHO CRE-SPAP cells; assay type: cell-based

Ki ([1]; read-out: pKi (converted)) | Ki [2] | Ratio Ki [3] | pKi ([2]; cho) | Activity [4] | Ki ([1]; read-out: Ki) | Kd [5] | Ki [6] | Compound | Ratio Ki [7]
1820 nM | 61700 nM | 70 |  |  |  |  |  | CCc1cc2c(=O)[nH]c(C3CC3)nc2s1 | 
550 nM | 56200 nM | 102 |  | inactive |  | 741 nM |  | CCc1cc2c(=O)[nH]c(-c3ccoc3)nc2s1 | 
138 nM | 347 nM | 2 |  |  |  |  |  | O=c1[nH]c(-c2ccco2)nc2scc(-c3ccco3)c12 | 
105 nM | 2950 nM | 29 |  | inactive | 120 nM |  |  | O=C(Nc1nc(C2CC2)cs1)c1ccoc1 | 
398 nM | 1950 nM | 4 |  |  |  |  |  | Cc1sc2nc(-c3ccoc3)[nH]c(=O)c2c1C | 

More lines, now with the values behind:

Compound | Ki ([1]; read-out: pKi (converted)) | Ki [2] | Ratio Ki [3] | pKi ([2]; cho) | Activity [4] | Ki ([1]; read-out: Ki) | Kd [5] | Ki [6] | Ratio Ki [7]
CCc1cc2c(O)nc(-c3ccncc3)nc2s1 | 2000 nM | 22900 nM | 14 |  |  |  |  |  | 
CCc1cc2c(O)nc(N3CCCC3)nc2s1 | 2290 nM |  | > 38 | > 4 | inactive |  |  |  | 
O=C(Nc1nc(C2CC2)cs1)c1cc2ccccc2s1 | 33.9 nM | 3720 nM | 101 |  |  | 40 nM | 741 nM | 2900 nM | 72
CC(C)(C)C(=O)Nc1nc(C2CC2)cs1 | 4900 nM | 12300 nM | 2 |  |  |  |  |  | 
CCc1cc2c(O)ncnc2s1 | 13500 nM | 75900 nM | 6 |  |  |  |  |  | 
O=C(Nc1ccc2[nH]ncc2c1)c1ccc[nH]1 | 2400 nM | 3160 nM | 1.2 |  |  |  |  |  | 
O=C(Nc1nc2ccccc2s1)c1cc2ccccc2s1 | 331 nM | 6170 nM | 16 |  |  |  |  |  | 
O=C(Nc1nc2c(s1)CCC2)c1cc2ccccc2s1 | 380 nM | 2820 nM | 5 |  |  |  |  |  | 
CSc1sc(NC(=O)C=C(C)C)nc1C | 2190 nM | 29500 nM | 24 |  |  |  |  |  | 
COc1cccc2sc(NC(=O)c3cc4ccccc4s3)nc12 | 110 nM | 3090 nM | 34 |  |  | 120 nM |  |  | 
